Data from ChEMBL document CHEMBL4325909, “Synthesis and evaluation of chalcone analogues containing a 4-oxoquinazolin-2-yl group as potential anti-tumor agents” (Eur J Med Chem, 2019).

Assays:
[1] = tested on: HCT-116; assay: Cytotoxicity against human HCT116 cells assessed as reduction in cell viability at 20 uM after 72 hrs by MTS assay relative to control; assay type: functional
Procedure, shortened: (§1)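 Cells grown in DMEM with 10% FBS at 37 °C, 5% CO2, exposed to 20 μM for 72 h. Proliferation read by MTS and inhibition expressed relative to vehicle. ≥50% inhibition counted as active. Triplicate wells, three independent experiments.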

[2] = tested on: MCF7; assay: Cytotoxicity against human MCF7 cells assessed as reduction in cell viability at 20 uM after 72 hrs by MTS assay relative to control; assay type: functional; procedure, shortened: as §1
[3] = tested on: MCF7; assay: Cytotoxicity against human MCF7 cells assessed as reduction in cell viability after 72 hrs by MTS assay; assay type: functional, cell-based; conditions: MCF7, 72 h
Procedure, shortened: (§2)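 Cells kept in DMEM with 10% FBS at 37 °C, 5% CO2. Proliferation read by MTS (CellTiter 96 AQueous One) 72 h after exposure across a concentration range. IC50 is the concentration giving 50% proliferation inhibition. Triplicate wells, three independent experiments, mean ± SD.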

[4] = tested on: HCT-116; assay: Cytotoxicity against human HCT116 cells assessed as reduction in cell viability after 72 hrs by MTS assay; assay type: functional, cell-based; conditions: HCT-116, 72 h; procedure, shortened: as §2
[5] = tested on: MCF-10A; assay: Cytotoxicity against human MCF10A cells assessed as reduction in cell viability after 72 hrs by MTS assay; assay type: cell-based
Procedure, shortened: (§3)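 MTS (CellTiter 96 AQueous One) proliferation read after 72 h of exposure across a concentration range. IC50 is the concentration giving 50% proliferation inhibition. Triplicate determinations in three independent experiments, mean ± SD.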

[6] = tested on: MDA-MB-231; assay: Cytotoxicity against human MDA-MB-231 cells assessed as reduction in cell viability after 72 hrs by MTS assay; assay type: functional, cell-based; conditions: MDA-MB-231, 72 h; procedure, shortened: as §3
[7] = tested on: HT-29; assay: Cytotoxicity against human HT-29 cells assessed as reduction in cell viability after 72 hrs by MTS assay; assay type: functional, cell-based; conditions: HT-29, 72 h; procedure, shortened: as §3
[8] = tested on: HeLa; assay: Cytotoxicity against human HeLa cells assessed as reduction in cell viability after 72 hrs by MTS assay; assay type: functional, cell-based; procedure, shortened: as §3
[9] = tested on: A549; assay: Cytotoxicity against human A549 cells assessed as reduction in cell viability after 72 hrs by MTS assay; assay type: functional, cell-based; conditions: A549, 72 h; procedure, shortened: as §3

O=C(/C=C/c1nc2ccccc2c(=O)[nH]1)c1ccc(F)cc1
Activity [1]: < 50% | Activity [2]: < 50% | IC50 [3]: > 20 µM | IC50 [4]: > 20 µM

COc1cccc(/C=C/C(=O)c2nc3ccccc3c(=O)[nH]2)c1
Activity [1]: >=50% | Activity [2]: >=50% | IC50 [3]: 15.5 µM | IC50 [4]: 14.7 µM

COc1cc(C(=O)/C=C/c2nc3ccccc3c(=O)[nH]2)ccc1O
Activity [1]: >=50% | Activity [2]: >=50% | IC50 [3]: 6.05 µM | IC50 [4]: 4.58 µM

O=C(/C=C/c1ccc(F)cc1)c1nc2ccccc2c(=O)[nH]1
Activity [1]: >=50% | Activity [2]: >=50% | IC50 [3]: > 20 µM | IC50 [4]: 15.2 µM

COc1cc(OC)c(C(=O)/C=C/c2nc3ccccc3c(=O)[nH]2)c(OC)c1
Activity [1]: >=50% | Activity [2]: >=50% | IC50 [3]: 5.02 µM | IC50 [4]: 5.57 µM

O=C(/C=C/c1ccc([N+](=O)[O-])cc1)c1nc2ccccc2c(=O)[nH]1
Activity [1]: >=50% | Activity [2]: >=50% | IC50 [3]: > 20 µM | IC50 [4]: 13.2 µM

O=C(/C=C/c1nc2ccccc2c(=O)[nH]1)c1ccc(O)cc1
IC50 [5]: 6.12 µM | IC50 [6]: 16.5 µM | Activity [1]: >=50% | Activity [2]: >=50% | IC50 [7]: 10.7 µM | IC50 [8]: 9.44 µM | IC50 [3]: 4.92 µM | IC50 [4]: 4.11 µM | IC50 [9]: 15.1 µM

O=C(/C=C/c1cccnc1)c1nc2ccccc2c(=O)[nH]1
Activity [1]: >=50% | Activity [2]: >=50% | IC50 [3]: > 20 µM | IC50 [4]: > 20 µM

O=C(/C=C/c1ccc(Br)cc1)c1nc2ccccc2c(=O)[nH]1
Activity [1]: >=50% | Activity [2]: >=50% | IC50 [3]: > 20 µM | IC50 [4]: > 20 µM

O=C(/C=C/c1nc2ccccc2c(=O)[nH]1)c1ccc(Cl)cc1
Activity [1]: >=50% | Activity [2]: >=50% | IC50 [3]: 6.09 µM | IC50 [4]: 6.1 µM

Cc1ccc(/C=C/C(=O)c2nc3ccccc3c(=O)[nH]2)cc1
Activity [1]: >=50% | Activity [2]: < 50% | IC50 [3]: > 20 µM | IC50 [4]: > 20 µM

O=C(/C=C/c1ccccn1)c1nc2ccccc2c(=O)[nH]1
Activity [1]: >=50% | Activity [2]: >=50% | IC50 [3]: > 20 µM | IC50 [4]: > 20 µM

O=C(/C=C/c1nc2ccccc2c(=O)[nH]1)c1ccc(Cl)c(Cl)c1
Activity [1]: >=50% | Activity [2]: >=50% | IC50 [3]: 8.21 µM | IC50 [4]: 17 µM

O=C(/C=C/c1ccncc1)c1nc2ccccc2c(=O)[nH]1
Activity [1]: >=50% | Activity [2]: < 50% | IC50 [3]: > 20 µM | IC50 [4]: > 20 µM

COc1cc(C(=O)/C=C/c2nc3ccccc3c(=O)[nH]2)cc(OC)c1OC
Activity [1]: >=50% | Activity [2]: >=50% | IC50 [3]: 13.9 µM | IC50 [4]: 12.8 µM

COc1cc(/C=C/C(=O)c2nc3ccccc3c(=O)[nH]2)cc(OC)c1
Activity [1]: >=50% | Activity [2]: >=50% | IC50 [3]: 16.8 µM | IC50 [4]: 15.8 µM

COc1cccc(C(=O)/C=C/c2nc3ccccc3c(=O)[nH]2)c1
Activity [1]: >=50% | Activity [2]: >=50% | IC50 [3]: 12.9 µM | IC50 [4]: 12 µM

O=C(/C=C/c1nc2ccccc2c(=O)[nH]1)c1ccccc1
Activity [1]: >=50% | Activity [2]: >=50% | IC50 [3]: 4.09 µM | IC50 [4]: 5.47 µM

O=c1[nH]cc(F)c(=O)[nH]1 [FLUOROURACIL]
IC50 [5]: > 20 µM | IC50 [6]: > 20 µM | IC50 [7]: 9.99 µM | IC50 [8]: > 20 µM | IC50 [9]: 15 µM

O=C(/C=C/c1nc2ccccc2c(=O)[nH]1)c1ccc(Br)cc1
IC50 [5]: 11.3 µM | IC50 [6]: 18.3 µM | Activity [1]: >=50% | Activity [2]: >=50% | IC50 [7]: > 20 µM | IC50 [8]: 16.1 µM | IC50 [3]: 3.75 µM | IC50 [4]: 4.74 µM | IC50 [9]: 19.5 µM

COc1ccc(/C=C/C(=O)c2nc3ccccc3c(=O)[nH]2)cc1
Activity [1]: < 50% | Activity [2]: < 50% | IC50 [3]: > 20 µM | IC50 [4]: > 20 µM

O=C(/C=C/c1ccco1)c1nc2ccccc2c(=O)[nH]1
Activity [1]: >=50% | Activity [2]: >=50% | IC50 [3]: > 20 µM | IC50 [4]: > 20 µM

O=C(/C=C/c1nc2ccccc2c(=O)[nH]1)c1ccc(C(F)(F)F)cc1
Activity [1]: < 50% | Activity [2]: < 50% | IC50 [3]: > 20 µM | IC50 [4]: > 20 µM

COc1ccc(C(=O)/C=C/c2nc3ccccc3c(=O)[nH]2)cc1
Activity [1]: >=50% | Activity [2]: >=50% | IC50 [3]: 10.2 µM | IC50 [4]: 10 µM

COc1ccc(/C=C/C(=O)c2nc3ccccc3c(=O)[nH]2)c(OC)c1
Activity [1]: < 50% | Activity [2]: < 50% | IC50 [3]: > 20 µM | IC50 [4]: > 20 µM

COc1ccccc1C(=O)/C=C/c1nc2ccccc2c(=O)[nH]1
IC50 [5]: 5.26 µM | IC50 [6]: 15.7 µM | Activity [1]: >=50% | Activity [2]: >=50% | IC50 [7]: 6.71 µM | IC50 [8]: 13.4 µM | IC50 [3]: 4.3 µM | IC50 [4]: 3.91 µM | IC50 [9]: 13.7 µM

Cc1ccc(C(=O)/C=C/c2nc3ccccc3c(=O)[nH]2)cc1
Activity [1]: >=50% | Activity [2]: >=50% | IC50 [3]: 9.44 µM | IC50 [4]: 5.75 µM

O=C(/C=C/c1cccs1)c1nc2ccccc2c(=O)[nH]1
Activity [1]: >=50% | Activity [2]: >=50% | IC50 [3]: > 20 µM | IC50 [4]: > 20 µM

Cc1ccc(C(=O)/C=C/c2nc3ccccc3c(=O)[nH]2)c(C)c1
IC50 [5]: 5.47 µM | IC50 [6]: 15.3 µM | Activity [1]: >=50% | Activity [2]: >=50% | IC50 [7]: 12.5 µM | IC50 [8]: 9.55 µM | IC50 [3]: 4.5 µM | IC50 [4]: 4.77 µM | IC50 [9]: 13.3 µM

COc1ccc(C(=O)/C=C/c2nc3ccccc3c(=O)[nH]2)c(OC)c1
IC50 [5]: 9.14 µM | IC50 [6]: 14.3 µM | Activity [1]: >=50% | Activity [2]: >=50% | IC50 [7]: 8.77 µM | IC50 [8]: 12.7 µM | IC50 [3]: 4.49 µM | IC50 [4]: 4.08 µM | IC50 [9]: 15.5 µM

Nc1ccc(C(=O)/C=C/c2nc3ccccc3c(=O)[nH]2)cc1
Activity [1]: < 50% | Activity [2]: < 50% | IC50 [3]: > 20 µM | IC50 [4]: > 20 µM

COc1ccccc1/C=C/C(=O)c1nc2ccccc2c(=O)[nH]1
Activity [1]: < 50% | Activity [2]: >=50% | IC50 [3]: > 20 µM | IC50 [4]: > 20 µM

N#Cc1ccc(/C=C/C(=O)c2nc3ccccc3c(=O)[nH]2)cc1
Activity [1]: >=50% | Activity [2]: >=50% | IC50 [3]: > 20 µM | IC50 [4]: 19.8 µM

COc1cc(/C=C/C(=O)c2nc3ccccc3c(=O)[nH]2)cc(OC)c1OC
Activity [1]: >=50% | Activity [2]: < 50% | IC50 [3]: > 20 µM | IC50 [4]: > 20 µM

Cc1ccccc1C(=O)/C=C/c1nc2ccccc2c(=O)[nH]1
IC50 [5]: 6.19 µM | IC50 [6]: 10.5 µM | Activity [1]: >=50% | Activity [2]: >=50% | IC50 [7]: 6.45 µM | IC50 [8]: 10.4 µM | IC50 [3]: 4.2 µM | IC50 [4]: 4.14 µM | IC50 [9]: 13.3 µM

O=C(/C=C/c1ccc(Cl)cc1)c1nc2ccccc2c(=O)[nH]1
Activity [1]: >=50% | Activity [2]: >=50% | IC50 [3]: > 20 µM | IC50 [4]: 15.6 µM

O=C(/C=C/c1ccccc1)c1nc2ccccc2c(=O)[nH]1
Activity [1]: < 50% | Activity [2]: >=50% | IC50 [3]: > 20 µM | IC50 [4]: > 20 µM

COc1ccc(/C=C/C(=O)c2nc3ccccc3c(=O)[nH]2)cc1OC
Activity [1]: < 50% | Activity [2]: < 50% | IC50 [3]: > 20 µM | IC50 [4]: > 20 µM
